What was measured:
Type in all cases: functional
HeLa [1] = test: Cell cycle arrest in human HeLa cells assessed as S phase accumulation at 25 uM after 24 hrs by FACS
Outline: (§1)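 HeLa cells seeded 5 × 10^5 per dish 48 h ahead in DMEM with 10% FCS, then exposed to compound for 24 h (DMSO 0.1% final). Adherent and floating cells pooled, fixed in PBS-MeOH (1:2) at 4 °C for at least 18 h, and stained with PI (50 µg/mL) plus RNase A for 30 min at room temperature. Flow cytometry at 488 nm excitation, doublets gated out; phase percentages taken from DNA histograms.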

HeLa [2] = test: Cell cycle arrest in human HeLa cells assessed as S phase accumulation at 100 uM after 24 hrs by FACS; outline: as §1
HeLa [3] = test: Cell cycle arrest in human HeLa cells assessed as subG1 phase accumulation at 100 uM after 24 hrs by FACS; outline: as §1
HeLa [4] = test: Induction of apoptosis in human HeLa cells assessed as increase in intracellular peroxide level at 100 uM after 1 hr by FACS relative to untreated control
Outline: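 HeLa cells at 80% confluence were refed and exposed to 100 µM for 1, 3 or 24 h. They were loaded with 10 µM DCFH-DA for 30 min in the dark, trypsinized and resuspended in PBS. DCF fluorescence was measured by flow cytometry and expressed as fold versus untreated cells. At least three experiments.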

HeLa [5] = test: Induction of apoptosis in human HeLa cells assessed as increase in intracellular nitric oxide level at 100 uM after 1 hr by FACS relative to untreated control
Outline: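 HeLa cells at 80% confluence were exposed to 100 µM for 1, 3 or 24 h and then stained with 1 µM DAF-2 for 10 min in the dark. After trypsinization, DAF-2 fluorescence was measured by flow cytometry and taken as fold versus untreated cells. At least three experiments.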

HeLa [6] = test: Induction of apoptosis in human HeLa cells assessed as increase in intracellular glutathione-depleted cell population at 25 uM after 24 hrs by FACS
Outline: (§2)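 HeLa cells at 80% confluence got fresh medium and were exposed for 24 h. Adherent and floating cells were pooled, adjusted to (1-2) × 10^6/mL and stained with 25 µM CMF-DA for 30 min at 37 °C. After washing, flow cytometry scored the percentage of GSH-negative cells. At least three experiments.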

HeLa [7] = test: Induction of apoptosis in human HeLa cells assessed as increase in intracellular glutathione-depleted cell population at 50 uM after 24 hrs by FACS; outline: as §2
HeLa [8] = test: Induction of apoptosis in human HeLa cells assessed as number of cells with decreased mitochondrial membrane potential at 100 uM after 1 hr by measuring rhodamine 123 fluorescence intensity; set-up: scale not given: the % may be the effect or the level left
Outline: (§3)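 Cells in DMEM/10% FCS, medium renewed at 80% confluence, then 100 µM agent (0.1% DMSO final) for 1–24 h. Stained with 5 µM rhodamine 123 for 30 min in the dark, washed, trypsinized and resuspended in PBS; flow cytometry, percentage of cells with weak rhodamine 123 staining (reduced ΔΨm); at least three experiments, representative shown.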

HeLa [9] = test: Induction of apoptosis in human HeLa cells assessed as number of cells with decreased mitochondrial membrane potential at 100 uM after 12 hrs by measuring rhodamine 123 fluorescence intensity; set-up: scale not given: the % may be the effect or the level left; outline: as §3
HeLa [10] = test: Induction of apoptosis in human HeLa cells assessed as number of cells with decreased mitochondrial membrane potential at 100 uM after 24 hrs by measuring rhodamine 123 fluorescence intensity; set-up: scale not given: the % may be the effect or the level left; outline: as §3
HeLa [11] = test: Induction of apoptosis in human HeLa cells assessed as increase p53 expression at 100 uM after 6 hrs by FACS
Outline: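 HeLa seeded at 5 × 10^5 cells/dish 48 h before, in DMEM with 10% FCS; medium renewed at 60% confluence, then 100 µM agent (0.1% DMSO final) for 0–24 h. Pooled floating and adherent cells fixed in 1% paraformaldehyde (15 min, 4 °C), permeabilized in 70% EtOH (30 min, 4 °C), then FITC-conjugated mouse anti-p53 mAb (1 h, 37 °C), PI/RNase counterstain; flow cytometry, % p53-positive cells; ≥3 experiments.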

HeLa [12] = test: Induction of apoptosis in human HeLa cells assessed as increase p53 expression at 100 uM after 12 hrs by FACS
Outline: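 Cells at 60% confluence were exposed to 100 µM for 0–24 h. Floating and adherent cells were fixed in 1% paraformaldehyde (15 min, 4 °C) and permeabilized in 70% EtOH. They were stained with FITC-anti-p53 monoclonal antibody for 1 h at 37 °C, then with PI/RNase. Flow cytometry gave the percentage of p53-positive cells.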

HeLa [13] = test: Induction of apoptosis in human HeLa cells pretreated with 5 uM cyclosporin A for 1 hr at 100 uM after 24 hrs by TUNEL assay
Outline: (§4)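 HeLa in DMEM/10% FCS, untreated or pretreated 1 h with listed inhibitor, then 100 µM agent (0.1% DMSO final) for 24 h. Pooled cells fixed in 1% paraformaldehyde (30 min, 4 °C), 70% EtOH (30 min, −20 °C); strand breaks labelled with TdT/fluorescein-BrdUTP (1 h, 37 °C), PI/RNase counterstain; flow cytometry, % apoptotic cells; ≥3 experiments.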

HeLa [14] = test: Induction of apoptosis in human HeLa cells pretreated with 10 uM Dexamethasone for 1 hr at 100 uM after 24 hrs by TUNEL assay; outline: as §4
HeLa [15] = test: Induction of apoptosis in human HeLa cells pretreated with 10 uM pifithrin-alpha for 1 hr at 100 uM after 24 hrs by TUNEL assay; outline: as §4
HeLa [16] = test: Cell cycle arrest in human HeLa cells pretreated with 10 mM glutathione ethyl ester for 1 hr assessed as S phase accumulation at 100 uM after 24 hrs by FACS
Outline: (§5)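 HeLa cells pretreated for 1 h with the listed agent (10 mM GSH ethyl ester, 10 µM dexamethasone, 10 µM pifithrin, 100 µM Boc-Asp(OMe)-fmk or 5 µM cyclosporin A), then given 100 µM compound for 24 h. Cells fixed in PBS-MeOH, stained with PI/RNase and analysed by flow cytometry for DNA content. At least three experiments, one representative shown.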

HeLa [17] = test: Cell cycle arrest in human HeLa cells pretreated with 10 mM glutathione ethyl ester for 1 hr assessed as G2/M phase accumulation at 100 uM after 24 hrs by FACS; outline: as §5
HeLa [18] = test: Cell cycle arrest in human HeLa cells pretreated with 10 mM glutathione ethyl ester for 1 hr assessed as subG1 phase accumulation at 100 uM after 24 hrs by FACS; outline: as §5
HeLa [19] = test: Cell cycle arrest in human HeLa cells pretreated with 100 uM Boc-Asp(OMe)-fmk for 1 hr assessed as S phase accumulation at 100 uM after 24 hrs by FACS; outline: as §5
HeLa [20] = test: Cell cycle arrest in human HeLa cells pretreated with 100 uM Boc-Asp(OMe)-fmk for 1 hr assessed as G2/M phase accumulation at 100 uM after 24 hrs by FACS; outline: as §5
HeLa [21] = test: Cell cycle arrest in human HeLa cells pretreated with 10 uM Dexamethasone for 1 hr assessed as G1 phase accumulation at 100 uM after 24 hrs by FACS; outline: as §5
HeLa [22] = test: Cell cycle arrest in human HeLa cells pretreated with 10 uM Dexamethasone for 1 hr assessed as S phase accumulation at 100 uM after 24 hrs by FACS; outline: as §5

**Q.** What does the source list for `CCCCCCCCCCCCC/C=C(/C(=O)OC)[C@@H](O)C(C)=O` [SECOKOTOMOLIDE A]?
**A.** Activity (HeLa [1]): 18.1%; Activity (HeLa [2]): 28.7%; Activity (HeLa [3]): 75%; fold change (FC) (HeLa [4]): 3.4; fold change (FC) (HeLa [5]): 2.1; Activity (HeLa [6]): 49%; Activity (HeLa [7]): 92%; Activity (HeLa [8]): 1.4%; Activity (HeLa [9]): 75.1%; Activity (HeLa [10]): 75.1%; Activity (HeLa [11]): 3.2%; Activity (HeLa [12]): 2.3%; Activity (HeLa [13]): 54.5%; Activity (HeLa [14]): 55.3%; Activity (HeLa [15]): 57.3%; Activity (HeLa [16]): 8.4%; Activity (HeLa [17]): 11.6%; Activity (HeLa [18]): 11.3%; Activity (HeLa [19]): 13.6%; Activity (HeLa [20]): 25.7%; Activity (HeLa [21]): 53.9%; Activity (HeLa [22]): 33.8%

— ChEMBL document CHEMBL1157968, “Chemical and cytotoxic constituents from the leaves of Cinnamomum kotoense” (2006)
